pIC50: −log10 of the molar value. Activity calls are given as the source filed them. No cut-off for these calls is given here.

The values below come from ChEMBL document CHEMBL4400536, “Design and synthesis of aminothiazole based Hepatitis B Virus (HBV) capsid inhibitors” (Eur J Med Chem, 2019).

Series [1] relates to Hepatitis B virus. As to the kind of experiment: Antiviral activity against Hepatitis B virus infected in human HepG2.2.15 cells assessed as inhibition of viral replication after 7 days by RT-PCR analysis. The class given is functional, organism-based. As to conditions: for pIC50: HepG2.2.15, 168 h.
Series [2] can be described thus: Hepatic toxicity in BALB/c mouse assessed as effect on AST levels at 500 to 1000 mg/kg, ip measured on day 14. The class given is organism-based. Conditions: in vivo. An outline of the steps: (§1)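 Male Balb/c mice, 5 animals, given a single intraperitoneal injection at 0, 500 or 1000 mg/kg. Body weight followed for two weeks. On day 14, blood was taken for hepatic and renal function (AST, ALT, BUN, creatinine). Heart, liver, lung, spleen and kidney were sectioned, HE-stained and examined.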

The target of series [3] is Core antigen (Hepatitis B virus) (UniProt Q03732). The experiment in a line: Inhibition of dimerization of HA-tagged Hepatitis B Virus capsid (HBVcAg-C155-239) expressed in HEK293T cells at 50 to 100 uM after 48 hrs by Western blot analysis. Type of series: cell-based. An outline of the steps:
(§2)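 HEK293T cells were transfected with HBc-VN-HA or HBc-VC-FLAG and treated with DMSO, 50 or 100 μM compound. After 48 h, lysates were western blotted with anti-HA, anti-FLAG and anti-GAPDH.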
A general note: Immunoblotting shows a protein as a band on a membrane.

Series [4] can be described thus: Renal toxicity in BALB/c mouse assessed as effect on BUN levels at 500 to 1000 mg/kg, ip measured on day 14. The class given is organism-based. As to conditions: in vivo. In outline:
as §1

The test system of series [5] is Hepatitis B virus. As to the kind of experiment: Antiviral activity against Hepatitis B virus infected in BALB/c mouse injected with replication-competent HBV DNA plasmid HBV-1.2mer assessed as reduction in viral DNA replication at 30 mg/kg, iv measured after 2 weeks by RT-PCR analysis. The class given is functional, organism-based. An outline of the steps: (§3)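 BALB/c transgenic mice carrying the replication-competent HBV-1.2mer plasmid were bled at day 0 for HBV DNA copies and randomly split into two groups of 3 males. Each group got 30 mg/kg compound or DMSO by tail vein, every 2 days, for 2 weeks. Blood was then collected. HBV DNA was measured by real-time PCR and HBsAg by ELISA.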

Series [6] addresses Core antigen (Hepatitis B virus) (UniProt Q03732). As to the kind of experiment: Inhibition of dimerization of HA-tagged Hepatitis B Virus capsid (HBVcAg-N1-154) expressed in HEK293T cells at 50 to 100 uM after 48 hrs by co-immunoprecipitation assay. Type of series: cell-based. An outline of the steps: (§4)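 HEK293T cells were co-transfected with HBc-VN-HA and HBc-VC-FLAG, then treated with DMSO or compound. After 48 h, lysates were co-immunoprecipitated with anti-HA beads and analysed by immunoblot.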

Series [7] in a line: Acute toxicity in BALB/c mouse assessed as effect on body weight at 500 to 1000 mg/kg, ip measured after 2 weeks. Conditions: in vivo, 336 h. Type of series: organism-based. In outline: as §1
A short description of series [8]: Acute toxicity in BALB/c mouse assessed as effect on liver at 500 to 1000 mg/kg, ip measured on day 14 by hematoxylin and eosin staining based assay. Type of series: organism-based. As to conditions: in vivo. An outline of the steps:
as §1

Series [9] concerns the target Core antigen (Hepatitis B virus) (UniProt Q03732). As to the kind of experiment: Inhibition of GFP-fused Hepatitis B Virus capsid expressed in HEK293T cells at 50 uM after 48 hrs relative to control. The class given is cell-based. In outline: (§5)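 BiFC assay: HBc fused to Venus fragments VN (1–154) and VC (155–239) were co-transfected into 293T cells, then compounds were added. The dose series used 0, 0.5, 5 and 50 μM; SAR used 50 μM as percent inhibition. After 48 h, reconstituted fluorescence was read as mean fluorescent intensity on a plate reader, with fluorescence microscopy images.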

A short description of series [10]: Acute toxicity in BALB/c mouse assessed as effect on lung at 500 to 1000 mg/kg, ip measured on day 14 by hematoxylin and eosin staining based assay. Type of series: organism-based. Conditions: in vivo. An outline of the steps: as §1
Series [11] addresses Core antigen (Hepatitis B virus) (UniProt Q03732). As to the kind of experiment: Inhibition of GFP-fused Hepatitis B Virus capsid (HBVcAg-VFP-C155-239) expressed in HEK293T cells assessed as reduction in capsid assembly after 48 hrs by fluorescence microscopic analysis. Type of series: cell-based. An outline of the steps:
as §5

A short description of series [12]: Hepatic toxicity in BALB/c mouse assessed as effect on ALT levels at 500 to 1000 mg/kg, ip measured on day 14. Type of series: organism-based. Conditions: in vivo. An outline of the steps: as §1
A short description of series [13]: Acute toxicity in BALB/c mouse assessed as effect on spleen at 500 to 1000 mg/kg, ip measured on day 14 by hematoxylin and eosin staining based assay. The class given is organism-based. Conditions: in vivo. In outline:
as §1

For series [14], the target named is Core antigen (Hepatitis B virus) (UniProt Q03732). The experiment in a line: Inhibition of dimerization of HA-tagged Hepatitis B Virus capsid (HBVcAg-N1-154) expressed in HEK293T cells at 50 to 100 uM after 48 hrs by Western blot analysis. Type of series: cell-based. In outline: as §2
Core antigen (Hepatitis B virus), sequence (Q03732 as listed by the source): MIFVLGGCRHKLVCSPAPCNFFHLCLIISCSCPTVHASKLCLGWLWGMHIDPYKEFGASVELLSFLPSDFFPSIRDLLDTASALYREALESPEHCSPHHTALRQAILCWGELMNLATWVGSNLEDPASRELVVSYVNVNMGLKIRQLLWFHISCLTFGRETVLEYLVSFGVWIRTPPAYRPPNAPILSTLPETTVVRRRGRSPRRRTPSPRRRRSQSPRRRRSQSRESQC
Series [15] concerns Hepatitis B virus. As to the kind of experiment: Antiviral activity against Hepatitis B virus infected in human […] assessed as reduction in viral DNA replication at 30 mg/kg dosed orthotopically every 3 days for 4 weeks by RT-PCR analysis. Type of series: functional, organism-based.
Series [16] is described as follows: Renal toxicity in BALB/c mouse assessed as effect on CRE levels at 500 to 1000 mg/kg, ip measured on day 14. The class given is organism-based. As to conditions: in vivo. In outline: as §1
Series [17] deals with Hepatitis B virus. As to the kind of experiment: Antiviral activity against Hepatitis B virus infected in BALB/c mouse injected with replication-competent HBV DNA plasmid HBV-1.2mer assessed as reduction in HBsAg replication at 30 mg/kg, iv measured after 2 weeks by ELISA. Type of series: functional, organism-based. An outline of the steps:
as §3
A general note: ELISA stands for enzyme-linked immunosorbent assay.

Series [18] in a line: Acute toxicity in BALB/c mouse assessed as effect on kidney at 500 to 1000 mg/kg, ip measured on day 14 by hematoxylin and eosin staining based assay. The class given is organism-based. Conditions: in vivo. In outline: as §1
The target of series [19] is Core antigen (Hepatitis B virus) (UniProt Q03732). As to the kind of experiment: Inhibition of aggregation of HBV capsid (1 to 149 residues) expressed in Escherichia coli assessed as induction of abnormal capsid morphology at 0.2 to 50 uM by TEM analysis. In outline:
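His-tagged Cp149 was expressed in E. coli (IPTG 1 mM), Ni-affinity purified and kept in PBS. Cp149 (10 μM) in 50 mM HEPES pH 7.5 was preincubated 1 h with compound (0.2–50 μM) or DMSO. Assembly was started with NaCl to 50 mM and equilibrated 60 h at 23 °C. Grids were stained with 2% uranyl acetate and viewed by TEM.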

Series [20] has the same target. As to the kind of experiment: Inhibition of dimerization of HA-tagged Hepatitis B Virus capsid (HBVcAg-C155-239) expressed in HEK293T cells at 50 to 100 uM after 48 hrs by co-immunoprecipitation assay. Type of series: cell-based. An outline of the steps: as §4
The nature of series [21]: Cytotoxicity against human HepG2.2.15 cells. Type of series: cell-based, HepG2 2.2.15.
Series [22] is described as follows: Acute toxicity in BALB/c mouse assessed as effect on heart at 500 to 1000 mg/kg, ip measured on day 14 by hematoxylin and eosin staining based assay. Type of series: organism-based. As to conditions: in vivo. In outline: as §1
Series [23] deals with Core antigen (Hepatitis B virus) (UniProt Q03732). As to the kind of experiment: Inhibition of GFP-fused Hepatitis B Virus capsid (HBVcAg-GFP-N1-154) expressed in HEK293T cells assessed as reduction in capsid assembly after 48 hrs by fluorescence microscopic analysis. The class given is cell-based. In outline:
as §5

What is called inhibition is the drop in the measured response relative to a control, in per cent. In general, pIC50 refers to −log10 of the IC50, conventionally taken in molar units. The term CC50 denotes the concentration that lowers cell viability or growth by half. The low end stands for greater toxicity to the cells, the high end for lower toxicity to the cells. As to `O=S(=O)(Nc1ncc(C(Oc2ccc3cc(Br)ccc3c2)c2ccc(Cl)cc2)s1)c1cccc2cccnc12` (stereo not drawn), the inhibition result in the series on Hepatitis B virus [1] was “Dose-dependent effect”; in series [9] it was 63%; in series [11], “Dose-dependent effect”; in series [23], “Dose-dependent effect”. Moreover, the pIC50 with Hepatitis B virus [1] was 6.74. In addition, the Activity result in [2], in series [4], in [7], in series [8], in series [10] and in series [12] was “Non-Toxic” each time. Besides, the Activity entry in [13], in series [16], in series [18] and in [22] was “Non-Toxic” each time. The inhibition result in series [3], in series [6], in [14], in series [19] and in [20] was “Active” in each case. Also, the result in the series with Hepatitis B virus [5], in the series with Hepatitis B virus [15] and with Hepatitis B virus [17] was Active. In [21], this molecule had a half-maximal cytotoxic concentration (CC50) above 50 µM.
Turning to `O=C(Nc1ncc(Cc2ccc(Cl)cc2)s1)c1cccs1`, the pIC50 in the series with Hepatitis B virus [1] is 5.44. The inhibition in series [9] stood at 59%. Also, in series [21], the CC50 is above 50 µM.
Consider `COc1ccc(C(=O)Nc2ncc(C(Nc3cccc4ccccc34)c3ccc(Cl)cc3)s2)cc1` (stereo not drawn), for which, in the series with Hepatitis B virus [1], the pIC50 was 5.16. Moreover, in series [9], the inhibition was found to be 69%. Besides, the CC50 in series [21] is above 50 µM.
Consider `CC(C)(C)OC(=O)Nc1ncc(C(Oc2ccc3cc(Br)ccc3c2)c2ccc(Cl)cc2)s1` (stereo not drawn), for which, in the series on Hepatitis B virus [1], the pIC50 is 5.64. Further, the inhibition in [9] was found to be 55%. In series [21], this molecule gave a CC50 above 50 µM.
